Reference: paper PMC5613202 (CPT: Pharmacometrics & Systems Pharmacology, 2017)
Where a SMILES comes first, the peptide text is derived from it. Bridges are numbered along the chain shown (N, C = ends). [ ]: non-standard residue; d: D form. 2Nal = N[C@@H](Cc1ccc2ccccc2c1)C(=O)O; Lys(iPr) = CC(C)NCCCC[C@H](N)C(=O)O

Experiments:
[1] = type: in vivo, human
Procedure, shortened: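 The analysis used 767 plasma samples from 147 patients given once-daily s.c. doses. Concentrations were measured by validated LC-MS/MS (LLOQ 0.2, ULOQ 100 ng/mL). The data were fitted with a two-compartment nonlinear mixed-effects model with first-order absorption and dose-dependent clearance. Exponential interindividual variability was used, with allometric body-weight scaling to an 80.1-kg subject. The model was built on rich dose-escalation data, then refined with sparse data. Absorption rate was later fixed at 10 h-1.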

blood CD34+ cell counts = type: in vivo, human; conditions: patients
Procedure, shortened: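 Pooled data from three open-label trials of once-daily s.c. peptide antagonist. In the dose-escalation trial, patients received 1–30 mg/day, or 2.5 or 20 mg/day, for 28-day cycles with rich sampling. The other two trials gave 20 mg/day with standard-of-care chemotherapy or sunitinib and used sparse sampling. CD34+ counts were measured by flow cytometry. The model was a precursor model with reversible precursor–central transfer and concentration-driven stimulation of mobilisation (Smax, SC50).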

Antidrug antibody = test: Antidrug antibody; set-up: species or system human; conditions: all patients included in the analysis datasets
Procedure, shortened: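 Serum was sampled repeatedly before and after starting once-daily s.c. dosing. Qualitative direct ELISA: the test compound was immobilised on the plate to capture antibodies, which were detected with HRP-conjugated goat anti-human IgG, IgM and IgA and a tetramethylbenzidine substrate. Pooled normal human serum served as negative control. Serum from hyperimmunised cynomolgus monkeys, at various dilutions, served as positive control.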

CXCR4 = conditions: cited from earlier work
[2] = system: CXCL12/CXCR4-mediated chemotaxis; conditions: in vitro; cited from earlier work
[3] = system: leukocytes and hematopoietic progenitors; conditions: rodent and primate models; cited from earlier work
MDA‐MB‐231 breast cancer = MDA‐MB‐231 breast cancer metastatic xenograft model; cited from earlier work
cytochromes = conditions: preclinical evaluations, no reference given; cited from earlier work
[4] = rats, excretion studies, no reference given; cited from earlier work
[5] = population PK typical value, s.c.

CC(C)NCCCC[C@H](NC(=O)[C@H]1CCC(=O)N[C@@H](Cc2ccccc2)C(=O)N[C@@H](Cc2ccc(O)cc2)C(=O)N[C@@H](CCCCNC(C)C)C(=O)N[C@H](CCCNC(=N)N)C(=O)N[C@@H](Cc2ccc3ccccc3c2)C(=O)NCC(=O)N1)C(N)=O [LY2510924] (FY[Lys(iPr)][dR][2Nal]G[dE][Lys(iPr)]-NH2; lactam N-7)
TVKA, estimates of typical first‐order absorption rate when estimated ([1]; high and poorly estimated, before fixing, s.c.): > 40 h⁻¹
TVV2/F, typical apparent central volume of distribution ([1]; population PK typical value, 80.1-kg subject, s.c.): 35.0 L
TVCLmin/F, typical minimum apparent elimination clearance ([1]; population PK typical value, 80.1-kg subject, s.c. once daily, 147 patients): 4.75 L/h
TVQ/F, typical apparent distribution clearance [1, 5]: 3.74 L/h
TVV3/F, typical apparent peripheral volume of distribution [1, 5]: 21.9 L
bV, typical allometric exponent specific to central volume ([1]; population PK, body weight scaling relative to 80.1 kg): 0.948
SC50, LY2510924 concentration at which half of the maximum stimulatory effect is achieved (blood CD34+ cell counts; PK/PD model typical value, plasma concentration): 6.87 ng/mL
Smax, maximum stimulatory effect of LY2510924 on CD34+ cell mobilization (blood CD34+ cell counts; PK/PD model typical value, s.c. once daily): 13.1
EC50 (blood CD34+ cell counts; read-out: SC50, LY2510924 concentration at which half of the maximum stimulatory effect is achieved, conversion of 6.87 ng/mL, plasma concentration): 5.78 nM
patients who developed ADA (Antidrug antibody): None
CXCR4 agonist properties (CXCR4): does not exhibit any CXCR4 agonist properties
value observed in chemotaxis inhibition assays [2]: 0.26 nM
mobilization of leukocytes and hematopoietic progenitors to the blood stream [3]: dose‐ and time‐dependent mobilization
effect on tumor metastasis (MDA‐MB‐231 breast cancer): inhibit tumor metastasis
substrate, inhibitor or inducer of cytochromes (cytochromes): not a substrate, an inhibitor, or an inducer of cytochromes
dose recovered as parent drug in urine [4]: < 40%
